Among the data in ChEMBL document CHEMBL3351742, “Novel quinazoline-urea analogues as modulators for Aβ-induced mitochondrial dysfunction: design, synthesis, and molecular docking study” (Eur J Med Chem, 2014) are Activity and viability values, retold here.

One data set relates to HT-22. Kind of data set: Inhibition of beta-amyloid peptide-induced mitochondrial permeability transition pore opening in mouse HT22 cells assessed as increase in green/red fluorescence ratio at 5 uM pre-incubated for 10 mins before Abeta peptide addition by JC-1 assay. In kind it is cell-based. The arrangement: scale not given: the % may be the effect or the level left. In short, it runs like this: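 HT-22 mouse hippocampal cells (DMEM, 10% FBS, 37 °C, 5% CO2), 30,000/well seeded a day ahead; loaded with 7.5 μM JC-1 (final) in phenol red-free Opti-MEM for 1 h 15 min at 37 °C, PBS-washed. Compound 5 μM for 10 min, then Aβ1–42 5 μM. Fluorescence read hourly for 3 h, red ex/em 530/580, green 485/530; green/red ratio change relative to Aβ alone (100%).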

Data set [1] in a line: Toxicity against mouse HT22 cells assessed as cell viability at 5 uM after 24 hrs by MTT assay. In kind it is cell-based, HT-22. To be noted: read-out: Activity. Summed up: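 HT-22 cells, 5000/well, given compound at 5 μM without Aβ, 24 h at 37 °C. MTT added for 2 h at 37 °C, formazan dissolved in 10% Triton X-100/isopropanol with 0.1 M HCl for 1 h at room temperature; absorbance at 570 nm, vehicle-control values subtracted to derive viability.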
A general note: Tetrazolium assays rely on reduction of a dye to a coloured formazan, in cell work by metabolically active cells.

For the compound `Cc1ccc(NC(=O)Nc2cc3ncncc3cc2OCc2ccc(Cl)cc2)cc1`, in the data set on HT-22, the Activity turned out to be 63%.
With `O=C(Nc1cc2ncncc2cc1OCc1ccccc1F)Nc1cccc2ccccc12`, the viability at 24 h, 5 µM in data set [1] was 83%. Moreover, the Activity in the data set on HT-22 stood at 39.4%.
On to `Cc1ccc(NC(=O)Nc2cc3ncncc3cc2OCc2ccccc2Cl)cc1`, for which, in the data set with HT-22, the Activity was found to be 54.7%.
The same measure, in the same setting: for `O=C(Nc1ccc(C(F)(F)F)cc1)Nc1cc2ncncc2cc1OCc1ccc(Cl)cc1` the value was 48%.
On the same count and under the same terms, under `O=C(Nc1cccc(Cl)c1)Nc1cc2ncncc2cc1OCc1ccccc1F` stands 51.4%.
As for `O=C(Nc1cccc(F)c1)Nc1cc2ncncc2cc1OCc1ccccc1`, in data set [1], the viability at 24 h, 5 µM stood at 100%. The Activity with HT-22 amounted to 38%.
Regarding `O=C(Nc1ccccc1F)Nc1cc2ncncc2cc1OCc1ccc(Cl)cc1`, the viability at 24 h, 5 µM in data set [1] came to 102%. Besides, the Activity in the data set on HT-22 was found to be 24%.
`Cc1ccc(NC(=O)Nc2cc3ncncc3cc2OCc2ccc(F)cc2)cc1`: in the data set with HT-22, the Activity came to 99.2%.
For the compound `O=C(Nc1ccccc1F)Nc1cc2ncncc2cc1OCc1ccccc1Cl`, in data set [1], the viability at 24 h, 5 µM was 101%. Also, in the data set with HT-22, the Activity is 31%.
Turning to `O=C(Nc1ccc(Cl)c(Cl)c1)Nc1cc2ncncc2cc1OCc1ccccc1`, the Activity in the data set with HT-22 was found to be 73%.
For the compound `O=C(Nc1ccccc1F)Nc1cc2ncncc2cc1OCc1ccc(F)cc1`, the Activity with HT-22 came out at 80.3%.
Turning to `O=C(Nc1ccc(Cl)c(Cl)c1)Nc1cc2ncncc2cc1OCc1ccc(Cl)cc1`, in the data set with HT-22, the Activity was 91%.
Still for that read-out and setting: for `O=C(Nc1ccc(Cl)c(Cl)c1)Nc1cc2ncncc2cc1OCc1ccc(F)cc1` the value was 155%.
As to `O=C(Nc1cccc(F)c1)Nc1cc2ncncc2cc1OCc1ccc(F)cc1`, in the data set on HT-22, the Activity was 61.5%.
Still for that read-out and setting: for `O=C(Nc1ccc(C(F)(F)F)cc1)Nc1cc2ncncc2cc1OCc1ccc(F)cc1` the value was 81%.
As for `Cc1ccc(NC(=O)Nc2cc3ncncc3cc2OCc2cccc(F)c2)cc1`, in the data set on HT-22, the Activity stood at 81%.
Same read-out and setting: for `Cc1ccc(NC(=O)Nc2cc3ncncc3cc2OCc2ccccc2)cc1` the value was 154%.
Turning to `Cc1ccc(NC(=O)Nc2cc3ncncc3cc2OCc2ccccc2F)cc1`, in data set [1], the viability at 24 h, 5 µM was determined as 131%. The Activity in the data set with HT-22 came out at 26.7%.
The corresponding values for `O=C(Nc1cccc(F)c1)Nc1cc2ncncc2cc1OCc1cccc(F)c1` are 104% and 27%.
The corresponding values for `O=C(Nc1cccc(F)c1)Nc1cc2ncncc2cc1OCc1ccc(Cl)cc1` are 100% and 29%.
As to `O=C(Nc1cccc(F)c1)Nc1cc2ncncc2cc1OCc1ccccc1F`, the Activity with HT-22 came to 56.9%.
On the same count and under the same terms, under `O=C(Nc1cc2ncncc2cc1OCc1ccccc1)Nc1cccc2ccccc12` stands 76%; under `O=C(Nc1cccc(Cl)c1)Nc1cc2ncncc2cc1OCc1ccc(F)cc1`, 67.9%.
Still for that read-out and setting: under `O=C(Nc1cccc(Cl)c1)Nc1cc2ncncc2cc1OCc1ccc(Cl)cc1` stands 64%; under `O=C(Nc1ccc(C(F)(F)F)cc1)Nc1cc2ncncc2cc1OCc1ccccc1F`, 68.6%.
